From ChEMBL document CHEMBL1129961, “Design, synthesis, and antiviral evaluation of 2-chloro-5,6-dihalo-1-beta-D-ribofuranosylbenzimidazoles as potential agents for human cytomegalovirus infections” (J Med Chem, 1997) come the findings set out here.

Where only a bound is given, the exact number is not on record here.

Test [1] concerns Human betaherpesvirus 5. Nature of the test: Concentration required for 50% inhibition of HCMV replication was measured using a Plaque reduction assay. In kind it is functional, organism-based. In a few lines: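 HFF cells in 24-well dishes infected with about 100 pfu of HCMV (Towne) per cm² cell sheet. After adsorption, compound in growth medium added to duplicate wells at four to eight concentrations. Incubated 7 days at 37 °C, then crystal violet fixing/staining and microscopic plaque counts. IC50 by linear regression of % plaque reduction against log concentration.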

A further test deals with HFF. Nature of the test: Visual cytotoxicity was scored on HFF cells at time of HCMV plaque enumeration. In kind it is functional, cell-based. Conditions: Homo sapiens. In a few lines: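 Stationary HFF cells from the HCMV plaque assay, not affected by virus, inspected microscopically for cytotoxicity when plaques were counted after 7 days at 37 °C with compound at four to eight concentrations.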

The test system of the next test is Human alphaherpesvirus 1. Put plainly: Antiviral activity was measured by plaque assay against HSV-1 virus by ELISA method. In kind it is functional, organism-based. The essentials:
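HSV-1 (KOS strain) ELISA in BSC-1 cells, 10 000 per well in MEM(E) + 10% calf serum, seeded overnight at 37 °C. Drug in quadruplicate wells plus virus at 100 pfu/well, 3 days at 37 °C. Read-out: HRP-conjugated rabbit anti-HSV-1 antibody with TMB substrate, stopped with H2SO4, absorbance at 450 and 570 nm. IC50 from linear regression of % inhibition against log concentration.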
On the technique in general: An ELISA detects its analyte on a solid surface through an enzyme-linked reagent.

For the next test, the system named is KB. Nature of the test: Inhibition of KB cell growth was determined. Conditions: Homo sapiens. In kind it is functional, cell-based. In a few lines:
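KB cells seeded at 3000–5000 per well, overnight at 37 °C. Compound added in quadruplicate at six to eight concentrations, 48 h at 37 °C in CO2 (two population doublings). Ethanol fixation, 0.1% crystal violet staining, acidified-ethanol elution, absorbance at 570 nm. IC50 by linear regression against log concentration.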

For test [2], the system named is Human betaherpesvirus 5. Put plainly: Concentration required for 90% inhibition of HCMV replication was measured using a yield reduction assay. The format is functional. In a few lines: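 HFF monolayers in 96-well dishes infected with HCMV (Towne) at moi 0.5 to 1 pfu per cell. Compound serially diluted 1:3, 100 to 0.14 μM, in duplicate. 7 days at 37 °C, then one freeze-thaw cycle. Progeny titred by 1:3 serial dilution onto fresh HFF monolayers with plaque counts. IC90 by regression of % inhibition against log concentration.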

Turning to `Nc1cc2[nH]c(Cl)nc2cc1[N+](=O)[O-]`, the IC50 (in general, the concentration that inhibits the measured activity by half) with Human betaherpesvirus 5 [1] is more than 100 µM; in the test with HFF it was more than 100 µM; in the test with Human alphaherpesvirus 1, 90 µM.

Take `Nc1cc2[nH]c(Cl)nc2cc1I`: the IC50 in the test on Human betaherpesvirus 5 [1], in the test on HFF and in the test on Human alphaherpesvirus 1 was more than 100 µM in each case.

Consider `OC[C@H]1OC(n2c(Cl)nc3ccccc32)[C@H](O)[C@@H]1O` (some centres not stated), for which the IC50 in the test with Human betaherpesvirus 5 [1], in the test on HFF and in the test with KB was more than 100 µM in each case. For the same compound, the IC90 – broadly, the point of the concentration-response curve where the effect stands at 90% – in the test on Human betaherpesvirus 5 [2] was more than 100 µM.

In the test with Human betaherpesvirus 5 [2], `OC[C@H]1O[C@@H](n2c(Cl)nc3cc(Cl)c(Cl)cc32)[C@H](O)[C@@H]1O` displayed an IC90 of 1.4 µM.

Compound `O=C(O)P(=O)(O)O` [FOSCARNET] gave an IC50 in the test on HFF of more than 100 µM.

Turning to `Clc1nc2cc(Br)c(Br)cc2[nH]1`, the IC50 is 8.5 µM in the test on Human betaherpesvirus 5 [1], 32 µM with HFF, 65 µM with Human alphaherpesvirus 1 and 35 µM in the test with KB.

Turning to `O=[N+]([O-])c1cc2[nH]c(Cl)nc2cc1I`, the IC50 in the test on Human betaherpesvirus 5 [1] turned out to be 2.8 µM; in the test on HFF, 10 µM; in the test on Human alphaherpesvirus 1 it was 25 µM. In addition, in the test with Human betaherpesvirus 5 [2], the IC90 is 7 µM.

Regarding `Cc1cc2nc(Cl)n(C3O[C@H](CO)[C@@H](O)[C@H]3O)c2cc1C` (some centres not stated), the IC50 with Human betaherpesvirus 5 [1], with HFF, with Human alphaherpesvirus 1 and in the test with KB was more than 100 µM each time.

For `OC[C@H]1OC(n2c(Cl)nc3cc(I)c(I)cc32)[C@H](O)[C@@H]1O` (some centres not stated), the concentration for half-maximal inhibition (IC50) in the test with Human betaherpesvirus 5 [1] came out at 2.5 µM; in the test on HFF, 13 µM; in the test with Human alphaherpesvirus 1 it was 57 µM; in the test on KB it was 27 µM. This compound also showed an IC90 with Human betaherpesvirus 5 [2] of 2.2 µM.

For `Nc1nc2c(ncn2COC(CO)CO)c(=O)[nH]1` [GANCICLOVIR], the IC50 in the test on HFF and in the test on KB was more than 100 µM each time. This compound returned an IC90 with Human betaherpesvirus 5 [2] of 1.6 µM.

Regarding `Fc1cc2nc(Cl)[nH]c2cc1F`, the IC50 in the test with Human betaherpesvirus 5 [1], with HFF and with KB was more than 100 µM throughout.

Take `OC[C@H]1OC(n2c(Cl)nc3cc(F)c(F)cc32)[C@H](O)[C@@H]1O` (some centres not stated): the IC50 in the test on Human betaherpesvirus 5 [1], with HFF, in the test on Human alphaherpesvirus 1 and in the test with KB was more than 100 µM throughout. In addition, in the test with Human betaherpesvirus 5 [2], the IC90 worked out at 75 µM.

Consider `OC[C@H]1OC(n2c(Cl)nc3cc(Br)c(Br)cc32)[C@H](O)[C@@H]1O` (some centres not stated), for which the IC50 in the test with Human betaherpesvirus 5 [1] was 3.8 µM; in the test on HFF, 44 µM; in the test on Human alphaherpesvirus 1, more than 100 µM; in the test with KB, 88 µM. This compound came in with an IC90 in the test on Human betaherpesvirus 5 [2] of 1.3 µM.

Regarding `Clc1nc2cc(I)c(I)cc2[nH]1`, the IC50 in the test on Human betaherpesvirus 5 [1] is 20 µM; in the test with HFF, 32 µM.
